# Measurements reported in ChEMBL document CHEMBL2390839, “Di-alkylated paromomycin derivatives: targeting the membranes of gram positive pathogens that cause skin infections” (Bioorg Med Chem, 2013).
# Activity calls are given as the source filed them. The calls are words filed in the database; no cut-off is given here. Non-standard residues stand in square brackets, D forms with d. Residues, ends and D or L forms follow the SMILES beside them. *: point of attachment. NHCH2CH2OH = OCCN*; For = O=C*
# Experiments:
# [1] = Hemolytic activity in rat RBC assessed as hemoglobin release at 32 ug/mL after 1 hr by microplate reader analysis relative to control; type: ADME, cell-based, Erythrocyte; details: red blood cells (RBC), read-out: Activity
# Summary of the method: (§1)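 Rat RBCs (2% w/w) were exposed to compound for 1 h at 37 °C, 5% CO2, using twofold dilutions from 256 µg/mL. PBS served as the negative control and 1% w/v Triton X-100 as the 100% lysis control. After centrifugation (2000 rpm, 10 min), supernatant absorbance was read at 550 nm and expressed as % hemoglobin release relative to Triton. Assays were run in triplicate, averaged over blood from at least two rats.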
# Streptococcus pyogenes [2] = experiment: Antibacterial activity against Streptococcus pyogenes serotype M1T1 assessed as growth inhibition after 24 hrs by MTT assay; type: functional; details: serotype M1T1, 24 h
# Summary of the method: (§2)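 Starter cultures were grown 24 h at 37 °C, 5% CO2, aerobic, then diluted in fresh medium to OD600 0.004. Twofold serial dilutions started at 64 µg/mL. After 24 h of incubation, MTT (1 mg/mL solution) was added and plates were incubated 2 h more at 37 °C. MIC was taken as the lowest concentration with no growth. Two independent experiments were run, each in triplicate.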
# [3] = Antibacterial activity against Streptococcus pyogenes serotype M5 assessed as growth inhibition after 24 hrs by MTT assay; type: functional; summary of the method: as §2
# [4] = Antibacterial activity against biofilm-positive Staphylococcus epidermidis RP62A ATCC 35984 assessed as growth inhibition after 24 hrs by MTT assay; type: functional; details: ATCC 35984, 24 h; summary of the method: as §2
# Streptococcus pyogenes [5] = experiment: Antibacterial activity against glossy colony producing Streptococcus pyogenes assessed as growth inhibition after 24 hrs by MTT assay; type: functional; summary of the method: as §2
# [6] = tested on: Staphylococcus epidermidis; experiment: Antibacterial activity against biofilm-negative Staphylococcus epidermidis ATCC 12228 assessed as growth inhibition after 24 hrs by MTT assay; type: functional; details: ATCC 12228, 24 h; summary of the method: as §2
# [7] = Antibacterial activity against Streptococcus pyogenes serotype M3 assessed as growth inhibition after 24 hrs by MTT assay; type: functional; summary of the method: as §2
# Staphylococcus aureus [8] = experiment: Antibacterial activity against Staphylococcus aureus Cowan ATCC 12598 assessed as growth inhibition after 24 hrs by MTT assay; type: functional; details: Cowan ATCC 12598, 24 h
# Summary of the method: (§3)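 Starter cultures grown 24 h at 37 °C, 5% CO2, aerobic, then diluted in fresh medium to OD600 0.004. Twofold serial dilutions from 64 µg/mL, 24 h incubation. MTT (1 mg/mL solution) added, then 2 h at 37 °C. MIC = lowest concentration with no visible growth. Two independent experiments, each in triplicate.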
# [9] = Antibacterial activity against Streptococcus pyogenes serotype M2 assessed as growth inhibition after 24 hrs by MTT assay; type: functional; summary of the method: as §2
# Streptococcus pyogenes [10] = experiment: Antibacterial activity against Streptococcus pyogenes JRS75 assessed as growth inhibition after 24 hrs by MTT assay; type: functional; details: JRS75, 24 h; summary of the method: as §2
# Streptococcus pyogenes [11] = experiment: Antibacterial activity against Streptococcus pyogenes serotype T5 assessed as growth inhibition after 24 hrs by MTT assay; type: functional; details: serotype T5, 24 h; summary of the method: as §2
# Staphylococcus aureus [12] = experiment: Antibacterial activity against Staphylococcus aureus NCTC 6571 assessed as growth inhibition after 24 hrs by MTT assay; type: functional; details: NCTC 6571, 24 h; summary of the method: as §3
# [13] = Hemolytic activity in rat RBC assessed as hemoglobin release at 16 ug/mL after 1 hr by microplate reader analysis relative to control; type: ADME, cell-based, Erythrocyte; details: red blood cells (RBC), read-out: Activity; summary of the method: as §1
# Streptococcus pyogenes [14] = experiment: Antibacterial activity against Streptococcus pyogenes serotype M24 assessed as growth inhibition after 24 hrs by MTT assay; type: functional; details: serotype M24, 24 h; summary of the method: as §2
# Streptococcus pyogenes [15] = experiment: Antibacterial activity against Streptococcus pyogenes MGAS9429 assessed as growth inhibition after 24 hrs by MTT assay; type: functional; details: MGAS9429, 24 h; summary of the method: as §2
# Staphylococcus aureus [16] = experiment: Antibacterial activity against methicillin-resistant Staphylococcus aureus assessed as growth inhibition after 24 hrs by MTT assay; type: functional; summary of the method: as §3
# Staphylococcus aureus [17] = experiment: Ratio of gramicidin D MIC to compound MIC for Staphylococcus aureus Cowan ATCC 12598; type: functional
# Streptococcus pyogenes [18] = experiment: Ratio of gramicidin D MIC to compound MIC for Streptococcus pyogenes MGAS9429; type: functional
# [19] = tested on: Staphylococcus epidermidis; experiment: Ratio of gramicidin D MIC to compound MIC for biofilm-negative Staphylococcus epidermidis ATCC 12228; type: functional
# [20] = tested on: Staphylococcus epidermidis; experiment: Antibacterial activity against Staphylococcus epidermidis ATCC 12228 assessed as cell surface wrinkling at 1 ug/mL after 1 hr by scanning electron microscopic analysis; type: functional, organism-based
# Summary of the method: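 S. epidermidis ATCC12228 grown 4 h at 37 °C, aerobic, to OD600 0.2. Cells washed in PBS pH 7.4 and resuspended to OD600 1.0. Treated with 1 µg/mL for 1 h at 37 °C, then diluted twofold. Washed, fixed overnight at 4 °C in 2.5% glutaraldehyde/PBS, dehydrated through graded ethanol, vacuum-dried, Pd-Au coated and imaged by SEM. Compared against untreated cells.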
# [21] = Hemolytic activity in rat RBC assessed as hemoglobin release at 256 ug/mL after 1 hr by microplate reader analysis relative to control; type: ADME, cell-based, Erythrocyte; details: red blood cells (RBC), read-out: Activity; summary of the method: as §1
# Streptococcus pyogenes [22] = experiment: Ratio of gramicidin D MIC to compound MIC for glossy colony producing Streptococcus pyogenes; type: functional
# [23] = Hemolytic activity in rat RBC assessed as hemoglobin release at 128 ug/mL after 1 hr by microplate reader analysis; type: ADME, cell-based; details: erythrocyte; summary of the method: as §1
# Staphylococcus aureus [24] = experiment: Ratio of gramicidin D MIC to compound MIC for Staphylococcus aureus NCTC 6571; type: functional
# [25] = Hemolytic activity in rat RBC assessed as hemoglobin release at 64 ug/mL after 1 hr by microplate reader analysis; type: ADME, cell-based; details: erythrocyte
# Summary of the method: (§4)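 Rat RBCs (2% w/w) incubated 1 h at 37 °C, 5% CO2 with twofold dilutions starting at 256 µg/mL. PBS served as negative control and 1% w/v Triton X100 as the 100% lysis control. After centrifugation (2000 rpm, 10 min), supernatant absorbance read at 550 nm. Hemoglobin release expressed as % of Triton. Triplicates, with blood from at least two rats.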
# [26] = Hemolytic activity in rat RBC assessed as hemoglobin release at 2 ug/mL after 1 hr by microplate reader analysis relative to control; type: ADME, cell-based, Erythrocyte; details: red blood cells (RBC), read-out: Activity; summary of the method: as §4
SMILES,MIC (Streptococcus pyogenes [2]) [µg/mL],MIC [3] [µg/mL],MIC [4] [µg/mL],MIC (Streptococcus pyogenes [5]) [µg/mL],MIC [6] [µg/mL],MIC [7] [µg/mL],MIC (Staphylococcus aureus [8]) [µg/mL],MIC [9] [µg/mL],MIC (Streptococcus pyogenes [10]) [µg/mL],MIC (Streptococcus pyogenes [11]) [µg/mL],MIC (Staphylococcus aureus [12]) [µg/mL],"hemolysis at 1 h, 16 ug/mL [13] [%]",MIC (Streptococcus pyogenes [14]) [µg/mL],MIC (Streptococcus pyogenes [15]) [µg/mL],MIC (Staphylococcus aureus [16]) [µg/mL],"hemolysis at 1 h, 256 ug/mL [21] [%]",other results
CCCCCCCCCCCCCCCCSC[C@H]1O[C@H](O[C@H]2[C@H](O[C@@H]3O[C@H](CO)[C@@H](O[C@H]4O[C@@H](CN)[C@@H](O)[C@H](O)[C@H]4N)[C@H]3O)[C@@H](O)[C@H](N)C[C@@H]2N)[C@H](N)[C@@H](O)[C@@H]1O,> 64,64,64,32,32,32,64,16,8,8,64,33.8,32,32,64,,"hemolysis at 1 h, 32 ug/mL [1]: 100%"
CCCCCCCCSC[C@H]1O[C@H](O[C@H]2[C@H](O[C@@H]3O[C@H](CSCCCCCCCC)[C@@H](O[C@H]4O[C@@H](CN)[C@@H](O)[C@H](O)[C@H]4N)[C@H]3O)[C@@H](O)[C@H](N)C[C@@H]2N)[C@H](N)[C@@H](O)[C@@H]1O,2,2,2,2,2,2,4,2,2,2,4,0.8,2,4,8,62.5,Ratio (Staphylococcus aureus [17]): > 16; Ratio (Streptococcus pyogenes [18]): > 16; Ratio [19]: 4; Activity [20]: Active; Ratio (Streptococcus pyogenes [22]): 8; Activity [23]: Toxic; Ratio (Staphylococcus aureus [24]): 16
CC(C)C[C@@H](NC(=O)[C@H](C)NC(=O)CNC(=O)[C@@H](NC=O)C(C)C)C(=O)N[C@@H](C)C(=O)N[C@@H](C(=O)N[C@H](C(=O)N[C@@H](C(=O)N[C@@H](Cc1c[nH]c2ccccc12)C(=O)N[C@H](CC(C)C)C(=O)N[C@@H](Cc1c[nH]c2ccccc12)C(=O)N[C@H](CC(C)C)C(=O)N[C@@H](Cc1c[nH]c2ccccc12)C(=O)N[C@H](CC(C)C)C(=O)N[C@@H](Cc1c[nH]c2ccccc12)C(=O)NCCO)C(C)C)C(C)C)C(C)C [GRAMICIDIN D] (For-VGA[dL]A[dV]V[dV]W[dL]W[dL]W[dL]W-NHCH2CH2OH),< 0.5,< 0.5,2,16,8,< 0.5,> 64,< 0.5,< 0.5,2,32,,< 0.5,> 64,64,< 60,"Activity [25]: Toxic; hemolysis at 1 h, 2 ug/mL [26]: 2.4%"
